Source: ChEMBL document CHEMBL4219120, “Synthesis and SAR study of new hydroxy and chloro-substituted 2,4-diphenyl 5H-chromeno[4,3-b]pyridines as selective topoisomerase IIα-targeting anticancer agents” (Bioorg Med Chem, 2018)
The source made the active and inactive calls. No cut-off for these calls is given here.

target: DNA topoisomerase 2-alpha (Homo sapiens) (UniProt P11388); assay: Inhibition of recombinant human topoisomerase 2alpha assessed as decrease in relaxation of supercoiled pBR322 DNA at 100 uM after 30 mins by agarose gel electrophoresis relative to control; conditions: not given
In short: (§1)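 Recombinant human topo IIα (1 unit) with 100 ng supercoiled pBR322 in 10 mM Tris-HCl pH 7.9, 50 mM NaCl, 50 mM KCl, 5 mM MgCl2, 1 mM EDTA, 1 mM ATP, 15 µg/mL BSA, 30 min at 37 °C. Quenched with 7 mM EDTA. 0.8% agarose/TAE gel, 50 V, 1 h; EtBr stain; UV densitometry. Compounds came from 20 mM DMSO stocks. 20 µM was tested only when inhibition at 100 µM exceeded 30%. Etoposide was the positive control.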

DNA topoisomerase 2-alpha (Homo sapiens), sequence (P11388 whole entry): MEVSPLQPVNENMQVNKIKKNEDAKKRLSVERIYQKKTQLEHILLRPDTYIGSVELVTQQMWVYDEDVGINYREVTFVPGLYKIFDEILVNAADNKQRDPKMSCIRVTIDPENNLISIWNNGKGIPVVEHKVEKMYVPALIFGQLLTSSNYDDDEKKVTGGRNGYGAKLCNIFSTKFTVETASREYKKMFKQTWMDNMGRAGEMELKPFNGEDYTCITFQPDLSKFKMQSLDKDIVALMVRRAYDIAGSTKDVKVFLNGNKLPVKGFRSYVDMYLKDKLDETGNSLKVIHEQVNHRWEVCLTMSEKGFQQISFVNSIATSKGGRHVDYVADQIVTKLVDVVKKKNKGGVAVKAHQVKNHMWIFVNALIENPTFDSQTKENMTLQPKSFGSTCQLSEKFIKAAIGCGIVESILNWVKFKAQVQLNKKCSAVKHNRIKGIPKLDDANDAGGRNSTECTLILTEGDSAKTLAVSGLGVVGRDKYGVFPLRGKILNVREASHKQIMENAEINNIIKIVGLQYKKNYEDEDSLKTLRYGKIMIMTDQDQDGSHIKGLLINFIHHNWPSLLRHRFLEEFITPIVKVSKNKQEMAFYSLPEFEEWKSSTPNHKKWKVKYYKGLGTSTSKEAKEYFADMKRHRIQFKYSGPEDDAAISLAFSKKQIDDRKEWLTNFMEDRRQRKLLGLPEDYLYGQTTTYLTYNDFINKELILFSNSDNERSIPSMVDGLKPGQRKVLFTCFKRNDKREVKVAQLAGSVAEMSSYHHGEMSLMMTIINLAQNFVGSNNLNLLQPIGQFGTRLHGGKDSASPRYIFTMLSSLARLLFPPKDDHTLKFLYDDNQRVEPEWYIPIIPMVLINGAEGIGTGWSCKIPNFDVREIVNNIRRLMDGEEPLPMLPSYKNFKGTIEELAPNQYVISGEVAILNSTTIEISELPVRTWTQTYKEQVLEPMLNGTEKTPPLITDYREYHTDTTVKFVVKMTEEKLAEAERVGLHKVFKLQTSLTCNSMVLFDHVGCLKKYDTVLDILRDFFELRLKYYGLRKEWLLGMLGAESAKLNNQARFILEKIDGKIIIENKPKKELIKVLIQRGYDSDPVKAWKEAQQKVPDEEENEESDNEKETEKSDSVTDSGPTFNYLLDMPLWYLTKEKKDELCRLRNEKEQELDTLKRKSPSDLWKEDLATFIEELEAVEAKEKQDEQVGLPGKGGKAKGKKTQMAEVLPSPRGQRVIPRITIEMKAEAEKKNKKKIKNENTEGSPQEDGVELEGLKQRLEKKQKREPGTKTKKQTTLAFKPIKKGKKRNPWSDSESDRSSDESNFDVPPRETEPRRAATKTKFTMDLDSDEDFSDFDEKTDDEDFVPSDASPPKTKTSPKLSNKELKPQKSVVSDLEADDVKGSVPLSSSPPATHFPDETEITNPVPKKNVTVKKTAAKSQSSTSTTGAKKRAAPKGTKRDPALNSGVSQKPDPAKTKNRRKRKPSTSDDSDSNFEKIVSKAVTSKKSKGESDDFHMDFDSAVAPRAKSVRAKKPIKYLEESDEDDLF

| SMILES | inhibition |
| --- | --- |
| Oc1ccccc1-c1cc(-c2ccccc2Cl)c2c(n1)-c1ccccc1OC2 | 78.1% |
| Oc1ccccc1-c1cc(-c2ccccc2Cl)nc2c1COc1ccccc1-2 | 79.1% |
| Oc1ccccc1-c1cc(-c2ccc(Cl)cc2)c2c(n1)-c1ccccc1OC2 | 34.7% |

The remaining lines, values ahead:

| inhibition | SMILES |
| --- | --- |
| 100% | Oc1ccc(-c2cc(-c3ccc(Cl)cc3)c3c(n2)-c2ccccc2OC3)cc1 |
| 63.5% | Oc1ccc(-c2cc(-c3ccccc3Cl)c3c(n2)-c2ccccc2OC3)cc1 |
| 71.3% | Oc1cccc(-c2cc(-c3ccc(Cl)cc3)nc3c2COc2ccccc2-3)c1 |
| 66.7% | Oc1cccc(-c2cc(-c3ccc(Cl)cc3)c3c(n2)-c2ccccc2OC3)c1 |

target: DNA topoisomerase 2-alpha (Homo sapiens) (UniProt P11388); assay: Inhibition of recombinant human topoisomerase 2alpha assessed as decrease in relaxation of supercoiled pBR322 DNA at 20 uM after 30 mins by agarose gel electrophoresis relative to control; conditions: not given; in short: as §1

| SMILES | inhibition |
| --- | --- |
| Oc1ccccc1-c1cc(-c2ccccc2Cl)c2c(n1)-c1ccccc1OC2 | 45.5% |
| Oc1ccccc1-c1cc(-c2ccccc2Cl)nc2c1COc1ccccc1-2 | 47.3% |
| Oc1ccccc1-c1cc(-c2ccc(Cl)cc2)c2c(n1)-c1ccccc1OC2 | inactive |

The remaining lines, values ahead:

| inhibition | SMILES |
| --- | --- |
| 19.9% | Oc1ccc(-c2cc(-c3ccc(Cl)cc3)c3c(n2)-c2ccccc2OC3)cc1 |
| 48.1% | Oc1ccc(-c2cc(-c3ccccc3Cl)c3c(n2)-c2ccccc2OC3)cc1 |
| 63.8% | Oc1cccc(-c2cc(-c3ccc(Cl)cc3)nc3c2COc2ccccc2-3)c1 |
| 4.7% | Oc1cccc(-c2cc(-c3ccc(Cl)cc3)c3c(n2)-c2ccccc2OC3)c1 |

target: T1, DNA topoisomerase 1 (Homo sapiens) (UniProt P11387); assay: Inhibition of recombinant human topoisomerase 1 assessed as decrease in relaxation of supercoiled pBR322 DNA at 100 uM after 30 mins by agarose gel electrophoresis relative to control; conditions: not given
T1 sequence (whole entry): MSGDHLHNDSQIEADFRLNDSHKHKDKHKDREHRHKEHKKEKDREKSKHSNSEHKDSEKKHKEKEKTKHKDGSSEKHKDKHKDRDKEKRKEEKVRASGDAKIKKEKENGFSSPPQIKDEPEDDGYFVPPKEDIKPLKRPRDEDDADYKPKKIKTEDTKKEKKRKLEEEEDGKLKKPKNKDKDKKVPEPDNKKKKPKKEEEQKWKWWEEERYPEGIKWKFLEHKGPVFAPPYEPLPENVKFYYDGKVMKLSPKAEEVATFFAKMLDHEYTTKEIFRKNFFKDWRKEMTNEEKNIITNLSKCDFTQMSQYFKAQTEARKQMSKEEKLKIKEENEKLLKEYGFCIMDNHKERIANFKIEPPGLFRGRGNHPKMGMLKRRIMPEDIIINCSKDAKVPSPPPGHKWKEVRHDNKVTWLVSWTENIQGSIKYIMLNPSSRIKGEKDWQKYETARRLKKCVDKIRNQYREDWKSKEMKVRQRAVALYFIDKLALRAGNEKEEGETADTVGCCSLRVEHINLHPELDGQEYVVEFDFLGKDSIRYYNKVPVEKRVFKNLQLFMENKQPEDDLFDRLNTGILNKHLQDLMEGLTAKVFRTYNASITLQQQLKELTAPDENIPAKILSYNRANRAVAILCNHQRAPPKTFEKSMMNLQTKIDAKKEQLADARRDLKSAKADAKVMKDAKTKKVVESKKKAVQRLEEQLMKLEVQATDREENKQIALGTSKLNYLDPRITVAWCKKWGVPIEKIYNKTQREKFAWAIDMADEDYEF
In short: (§2)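 Supercoiled pBR322 (100 ng) with 1 unit recombinant human topo I in 10 mM Tris-HCl pH 7.9, 150 mM NaCl, 0.1% BSA, 0.1 mM spermidine, 5% glycerol, 30 min at 37 °C. Stopped with SDS/dye stop solution. Run on 0.8% agarose in TAE, 50 V, 1 h; EtBr-stained; bands quantitated under UV. Compounds came from 20 mM DMSO stocks. 20 µM was tested only when inhibition at 100 µM exceeded 30%. Camptothecin was the positive control.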

| SMILES | inhibition |
| --- | --- |
| Oc1ccccc1-c1cc(-c2ccccc2Cl)c2c(n1)-c1ccccc1OC2 | inactive |
| Oc1ccccc1-c1cc(-c2ccccc2Cl)nc2c1COc1ccccc1-2 | 4.7% |
| Oc1ccccc1-c1cc(-c2ccc(Cl)cc2)c2c(n1)-c1ccccc1OC2 | 20.1% |

Now from value to molecule:

| inhibition | SMILES |
| --- | --- |
| 38.5% | Oc1ccc(-c2cc(-c3ccc(Cl)cc3)c3c(n2)-c2ccccc2OC3)cc1 |
| 56.1% | Oc1ccc(-c2cc(-c3ccccc3Cl)c3c(n2)-c2ccccc2OC3)cc1 |
| 28.8% | Oc1cccc(-c2cc(-c3ccc(Cl)cc3)nc3c2COc2ccccc2-3)c1 |
| 20.2% | Oc1cccc(-c2cc(-c3ccc(Cl)cc3)c3c(n2)-c2ccccc2OC3)c1 |

target: T1, DNA topoisomerase 1 (Homo sapiens); assay: Inhibition of recombinant human topoisomerase 1 assessed as decrease in relaxation of supercoiled pBR322 DNA at 20 uM after 30 mins by agarose gel electrophoresis relative to control; conditions: not given; in short: as §2

| inhibition | SMILES |
| --- | --- |
| 1.7% | Oc1ccc(-c2cc(-c3ccc(Cl)cc3)c3c(n2)-c2ccccc2OC3)cc1 |
| inactive | Oc1ccc(-c2cc(-c3ccccc3Cl)c3c(n2)-c2ccccc2OC3)cc1 |

tested on: HCT-15; assay: Antiproliferative activity against human HCT15 cells after 72 hrs by CCK-8 assay; assay type: functional, cell-based; conditions: HCT-15, 72 h
In short: (§3)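 Cells seeded at 2-4 x 10^4 per well and grown overnight in medium with 10% FBS (37 °C, 5% CO2). After 4 h FBS starvation, medium was replaced with medium containing graded compound concentrations for 72 h. CCK-8 was added for 4 h more, then absorbance read at 450 nm. IC50 came from a four-parameter logistic fit. Mean ± S.D. of three experiments, each in triplicate.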

| SMILES | IC50 |
| --- | --- |
| Oc1ccccc1-c1cc(-c2ccccc2Cl)c2c(n1)-c1ccccc1OC2 | > 50000 nM |
| Oc1ccccc1-c1cc(-c2ccccc2Cl)nc2c1COc1ccccc1-2 | > 50000 nM |
| Oc1ccccc1-c1cc(-c2ccc(Cl)cc2)c2c(n1)-c1ccccc1OC2 | > 50000 nM |

Now those with a lower IC50, led by results:

| IC50 | SMILES |
| --- | --- |
| 1850 nM | Oc1ccc(-c2cc(-c3ccc(Cl)cc3)c3c(n2)-c2ccccc2OC3)cc1 |
| 4720 nM | Oc1ccc(-c2cc(-c3ccccc3Cl)c3c(n2)-c2ccccc2OC3)cc1 |
| 2300 nM | Oc1cccc(-c2cc(-c3ccc(Cl)cc3)nc3c2COc2ccccc2-3)c1 |
| 4570 nM | Oc1cccc(-c2cc(-c3ccc(Cl)cc3)c3c(n2)-c2ccccc2OC3)c1 |

tested on: T47D; assay: Antiproliferative activity against human T47D cells after 72 hrs by CCK-8 assay; assay type: functional, cell-based; conditions: not given; in short: as §3

| SMILES | IC50 |
| --- | --- |
| Oc1ccccc1-c1cc(-c2ccccc2Cl)c2c(n1)-c1ccccc1OC2 | 1660 nM |
| Oc1ccccc1-c1cc(-c2ccccc2Cl)nc2c1COc1ccccc1-2 | > 50000 nM |
| Oc1ccccc1-c1cc(-c2ccc(Cl)cc2)c2c(n1)-c1ccccc1OC2 | > 50000 nM |

Continued, values first:

| IC50 | SMILES |
| --- | --- |
| 1380 nM | Oc1ccc(-c2cc(-c3ccc(Cl)cc3)c3c(n2)-c2ccccc2OC3)cc1 |
| 940 nM | Oc1ccc(-c2cc(-c3ccccc3Cl)c3c(n2)-c2ccccc2OC3)cc1 |
| 1180 nM | Oc1cccc(-c2cc(-c3ccc(Cl)cc3)nc3c2COc2ccccc2-3)c1 |
| 750 nM | Oc1cccc(-c2cc(-c3ccc(Cl)cc3)c3c(n2)-c2ccccc2OC3)c1 |

tested on: HeLa; assay: Antiproliferative activity against human HeLa cells after 72 hrs by CCK-8 assay; assay type: functional, cell-based; conditions: not given; in short: as §3

| SMILES | IC50 |
| --- | --- |
| Oc1ccccc1-c1cc(-c2ccccc2Cl)c2c(n1)-c1ccccc1OC2 | > 50000 nM |
| Oc1ccccc1-c1cc(-c2ccccc2Cl)nc2c1COc1ccccc1-2 | > 50000 nM |
| Oc1ccccc1-c1cc(-c2ccc(Cl)cc2)c2c(n1)-c1ccccc1OC2 | > 50000 nM |

Second part, the molecule after the results:

| IC50 | SMILES |
| --- | --- |
| 2080 nM | Oc1ccc(-c2cc(-c3ccc(Cl)cc3)c3c(n2)-c2ccccc2OC3)cc1 |
| 680 nM | Oc1ccc(-c2cc(-c3ccccc3Cl)c3c(n2)-c2ccccc2OC3)cc1 |
| 760 nM | Oc1cccc(-c2cc(-c3ccc(Cl)cc3)nc3c2COc2ccccc2-3)c1 |
| 1940 nM | Oc1cccc(-c2cc(-c3ccc(Cl)cc3)c3c(n2)-c2ccccc2OC3)c1 |

target: DNA topoisomerase 2-alpha (Homo sapiens) (UniProt P11388); assay: Inhibition of recombinant human topoisomerase 2alpha assessed as decrease in relaxation of supercoiled pBR322 DNA at 100 uM after 30 mins by agarose gel electrophoresis relative to etoposide; conditions: not given

| fold change (FC) | SMILES |
| --- | --- |
| 1.19 | Oc1ccccc1-c1cc(-c2ccccc2Cl)nc2c1COc1ccccc1-2 |
| 1.07 | Oc1cccc(-c2cc(-c3ccc(Cl)cc3)nc3c2COc2ccccc2-3)c1 |

target: DNA topoisomerase 2-alpha (Homo sapiens) (UniProt P11388); assay: Inhibition of recombinant human topoisomerase 2alpha assessed as decrease in relaxation of supercoiled pBR322 DNA at 20 uM after 30 mins by agarose gel electrophoresis relative to etoposide; conditions: not given

| fold change (FC) | SMILES |
| --- | --- |
| 1.33 | Oc1ccccc1-c1cc(-c2ccccc2Cl)nc2c1COc1ccccc1-2 |
| 1.8 | Oc1cccc(-c2cc(-c3ccc(Cl)cc3)nc3c2COc2ccccc2-3)c1 |

target: T1, DNA topoisomerase 1 (Homo sapiens); assay: Inhibition of recombinant human topoisomerase 1 assessed as decrease in relaxation of supercoiled pBR322 DNA at 100 uM after 30 mins by agarose gel electrophoresis relative to camptothecin; conditions: not given

| fold change (FC) | SMILES |
| --- | --- |
| 0.06 | Oc1ccccc1-c1cc(-c2ccccc2Cl)nc2c1COc1ccccc1-2 |
| 0.36 | Oc1cccc(-c2cc(-c3ccc(Cl)cc3)nc3c2COc2ccccc2-3)c1 |
